# Results: ChEMBL document CHEMBL1158394, “Diversity-oriented synthesis of furo[3,2-f]chromanes with antimycobacterial activity” (Eur J Med Chem, 2009)
# The source made the active and inactive calls. The calls are words filed in the database; no cut-off is given here.
# Experiments:
# [1] = tested on: Mycobacterium tuberculosis; assay: Antimycobacterial activity against Mycobacterium tuberculosis H37Rv after 6 days by microdilution resazurin assay; assay type: functional; details: 144 h
# Procedure, shortened: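 The M. tuberculosis H37Rv inoculum is grown in Dubos medium with 10% ADC enrichment. DMSO drug stocks (50 mg/mL) are serially diluted twofold in 96-well plates, with DMSO and isoniazid controls. Plates are sealed and held at 37 °C for 6 days, then 0.01% resazurin is added for another 24 h. MIC95 is taken at >95% growth inhibition, in µg/mL. Duplicate runs in two independent experiments.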
# Vero = assay: Cytotoxicity against african green monkey Vero cells after 48 hrs by MTT assay; assay type: cell-based; details: Chlorocebus sabaeus
# Procedure, shortened: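 Vero cells seeded at 10⁵ cells/mL and preincubated 24 h at 37 °C, 5% CO₂; compounds added at various concentrations in 1% DMSO for 48 h; MTT (5 mg/mL solution) then added for 4 h at 37 °C; absorbance at 595 nm; 50% inhibitory concentration by curve fitting; duplicate in two independent experiments.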
# [2] = tested on: Mycolicibacterium smegmatis; assay: Antimycobacterial activity against Mycobacterium smegmatis str. MC2 155 up to 100 ug/mL; assay type: functional, organism-based
# Escherichia coli [3] = assay: Antibacterial activity against Escherichia coli CIP188631 after 24 hrs by twofold serial dilution method; assay type: functional, organism-based
# Procedure, shortened: (§1)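 LB precultures grown 24 h, diluted 1/1000 and seeded; twofold serial drug dilutions in LB; 37 °C for 24 h; growth read as optical density at 595 nm; 90% inhibitory concentration obtained by curve fitting; tetracycline positive control; duplicate in two independent experiments.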
# Staphylococcus aureus = assay: Antibacterial activity against Staphylococcus aureus ATCC 6538 after 24 hrs by twofold serial dilution method; assay type: functional; details: ATCC 6538, 24 h; procedure, shortened: as §1
# Candida tropicalis = assay: Antifungal activity against Candida tropicalis ATCC 66029 after 24 hrs by disk diffusion method; assay type: functional, organism-based
# Procedure, shortened: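 Kirby–Bauer disk diffusion: C. tropicalis suspension spread on solid Sabouraud plates; 6 mm paper discs impregnated with serial dilutions in DMSO placed on plates; inhibition zone diameter measured after 24 h at 30 °C; itraconazole positive control; duplicate in two independent experiments.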
# Escherichia coli [4] = assay: Genotoxicity in Escherichia coli PQ37 assessed as DNA damage-induced beta-galactosidase release by SOS-chromotest; assay type: toxicity, organism-based
# Procedure, shortened: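 E. coli PQ37 carrying lacZ under control of the SOS gene sfiA; DNA damage induces β-galactosidase, detected by chromogenic reaction with X-gal; duplicate in two independent experiments.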
SMILES,MIC95 [1],IC50 (Vero),Activity [2],Activity (Escherichia coli [3]),MIC90 (Staphylococcus aureus),diameter of the inhibition zone (DIZ) (Candida tropicalis),Activity (Escherichia coli [4])
Cc1c2c(c3cc(-c4cccs4)oc3c1C)CCC(C)(C)O2,6.2 µg/mL,> 100 µg/mL,inactive,inactive,–,–,–
Cc1c2c(c3cc(-c4cccnc4)oc3c1C)C(=O)CC(C)(C)O2,> 10 µg/mL,–,–,inactive,–,–,–
Cc1c2c(c3cc(-c4ccc[n+]([O-])c4)oc3c1C)CCC(C)(C)O2,5 µg/mL,5.6 µg/mL,–,inactive,5 µg/mL,–,–
Cc1c2c(c3cc(Cc4cccs4)oc3c1C)CCC(C)(C)O2,12.5 µg/mL,–,inactive,inactive,–,–,–
Cc1c2c(c3cc(-c4ccc(C#N)nc4)oc3c1C)CCC(C)(C)O2,> 10 µg/mL,–,–,inactive,–,–,–
Cc1c2c(c3cc(C4CCCO4)oc3c1C)CCC(C)(C)O2 (stereo unspecified),> 10 µg/mL,–,–,inactive,–,–,–
CC(=O)OCCCc1c(Br)oc2ccc3c(c12)CCC(C)(C)O3,–,–,–,inactive,–,–,–
CC1(C)CCc2c(ccc3oc4ccccc4c23)O1,10 µg/mL,100 µg/mL,–,inactive,–,–,–
Cc1c2c(c3cc(-c4ccncc4)oc3c1C)CCC(C)(C)O2,2.5 µg/mL,5.1 µg/mL,–,inactive,–,–,–
Cc1c2c(c3cc(-c4ccc(NCCCN(C)C)nc4)oc3c1C)CCC(C)(C)O2,3 µg/mL,1.6 µg/mL,–,inactive,5 µg/mL,Active,Toxic
CC1(C)CCc2c(ccc3oc(-c4cccnc4)c(CCCO)c23)O1,5 µg/mL,> 25 µg/mL,–,inactive,–,–,–
Cc1c(C)c2c(c(C)c1O)CCC(C)(C)O2 [APC-100],10 µg/mL,–,–,inactive,–,–,–
Cc1c(-c2ccncc2)oc2ccc3c(c12)C=CC(C)(C)O3,5 µg/mL,12.8 µg/mL,–,inactive,5 µg/mL,–,–
Cc1c(C)c2c(c(C)c1O)CC[C@@](C)(CCC[C@H](C)CCC[C@H](C)CCCC(C)C)O2 [ALPHA-TOCOPHEROL],10 µg/mL,–,–,inactive,–,–,–
Cc1c2c(c3cc(Cc4cccnc4)oc3c1C)CCC(C)(C)O2,3 µg/mL,6.4 µg/mL,–,inactive,5 µg/mL,–,–
CC(=O)OCCCc1c(-c2cccnc2)oc2ccc3c(c12)CCC(C)(C)O3,–,17.5 µg/mL,–,inactive,–,–,–
Cc1c2c(c3cc(CCC(=O)N4CCCC4)oc3c1C)CCC(C)(C)O2,10 µg/mL,–,–,inactive,–,–,–
Cc1c2c(c3cc(CC#N)oc3c1C)CCC(C)(C)O2,> 10 µg/mL,–,–,inactive,–,–,–

SMILES,MIC95 [1],IC50 (Vero),Activity [2],Activity (Escherichia coli [3]),MIC90 (Staphylococcus aureus),diameter of the inhibition zone (DIZ) (Candida tropicalis),Activity (Escherichia coli [4])
Cc1c2c(c3cc(-c4cnccn4)oc3c1C)CCC(C)(C)O2,10 µg/mL,–,–,inactive,–,–,–
Cc1c2c(c3cc(CCc4cccnc4)oc3c1C)CCC(C)(C)O2,5 µg/mL,7.3 µg/mL,–,inactive,5 µg/mL,–,–
Cc1c2c(c3cc(CCC(=O)N4CCN(C)CC4)oc3c1C)CCC(C)(C)O2,> 10 µg/mL,–,–,inactive,–,–,–
Cc1c2c(c3cc(Cc4ccc(Cl)cc4)oc3c1C)CCC(C)(C)O2,25 µg/mL,> 100 µg/mL,–,inactive,–,–,–
Cc1c2c(c3cc(-c4ccc(-c5nn[nH]n5)nc4)oc3c1C)CCC(C)(C)O2,10 µg/mL,–,–,inactive,–,–,–
Cc1c2c(c3cc(/C=C/c4cccnc4)oc3c1C)CCC(C)(C)O2,5 µg/mL,> 100 µg/mL,–,inactive,–,–,–
NNC(=O)c1ccncc1 [ISONIAZID],0.25 µg/mL,> 500 µg/mL,–,inactive,–,–,–
Cc1c2c(c3cc(CCC(=O)N4CCOCC4)oc3c1C)CCC(C)(C)O2,10 µg/mL,–,–,inactive,–,–,–
CC1(C)C=Cc2c(ccc3c2C2CCCOC2O3)O1 (stereo unspecified),250 µg/mL,–,–,inactive,–,–,–
CC1(C)CCc2c(ccc3oc(-c4ccncc4)c(CCCO)c23)O1,5 µg/mL,> 25 µg/mL,–,inactive,–,–,–
Cc1c2c(c3cc(-c4cccnc4)oc3c1C)CCC(C)(C)O2,5 µg/mL,–,–,inactive,–,–,–
COC(=N)c1ccc(-c2cc3c4c(c(C)c(C)c3o2)OC(C)(C)CC4)cn1,0.6 µg/mL,3.6 µg/mL,–,inactive,5 µg/mL,–,–
Cc1c2c(c3cc(-c4ccccn4)oc3c1C)CCC(C)(C)O2,100 µg/mL,–,–,inactive,–,–,–
CC1(C)C=Cc2c(ccc3oc(-c4ccncc4)cc23)O1,2.5 µg/mL,8.7 µg/mL,–,inactive,5 µg/mL,–,–
Cc1c2c(c3cc(-c4ccc(Cl)nc4)oc3c1C)CCC(C)(C)O2,> 10 µg/mL,–,–,inactive,–,–,–
CC(=O)OCCCc1c(-c2ccncc2)oc2ccc3c(c12)CCC(C)(C)O3,–,14.9 µg/mL,–,inactive,5 µg/mL,–,–
CC(=O)OCc1cc2c3c(c(C)c(C)c2o1)OC(C)(C)CC3,10 µg/mL,–,–,inactive,–,–,–
